Assay results: the RNAGym collection of RNA variant scans (doi:10.1126/science.aae0568)
This sample holds only a part of the variants without activity.

B1: tRNA (parent)
chain: GUUCCGUUGGCGUAAUGGUAACGCGUCUCCCUCCUAAGGAGAAGACUGCGGGUUCGAGUCCCGUACGGAACG

Variants of: B1
Assay: yeast fitness relative to wild type (ratio to wild type); higher = fitter; tRNA-Arg(CCU), competitive growth, 37 C, YPD
Procedure, shortened: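 Changes in genotype frequencies gave Darwinian fitness relative to wild type. Frequencies were read by 100-nucleotide paired-end sequencing of gene amplicons before and after pooled Saccharomyces cerevisiae strains, carrying tRNA-Arg(CCU) gene variants at the native locus, were competed in YPD at 37°C for 24 hours in six replicates. A genotype was kept only with ≥ 100 starting reads, and estimates < 0.5 were set to 0.5.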

Variant	yeast fitness
G51A A70G	0.85
C49U A57G	0.865
U47A A57G	0.923
C49G G51A	0.637
C49G C60U C62U U64A	≤ 0.5
U54C G68A	0.937
G51A G58A	0.967
C46G A57G	0.987
G56A C60G	0.681
G52C A57U C62U C66G	≤ 0.5
G48A C49G C60G	0.576
U53C C66U	0.814
U47G U54A G58A	≤ 0.5
G50A A57C C60G C61U	≤ 0.5
C46U A65C	0.997
G50A U59A	0.831
G52A C60A A69G	≤ 0.5
G50A G68A	0.915
G50C U54A	0.524
C46U G51C U64A	≤ 0.5
G56A A57C	0.699
G56A A57G	0.905
C55A C62G	0.543
C46A A70U	1.04

Variant	yeast fitness
C49U U54G C61U	≤ 0.5
C46G G51A G52A	0.566
G48C G51C	0.591
A45U C49G	0.872
U54G A69U	0.648
C49G G50C C62U	0.539
C55U C61A G68A	≤ 0.5
C55G U59A A70G	0.731
G48C G52C C55U	≤ 0.5
C55A A70U	0.658
U53A A57C	0.623
G56A G58A G67C	0.679
G52A G56U	0.554
C46U A65U A69U	0.737
C49A G51A C55A C60A	≤ 0.5
A45U A70C	0.987
U53A C55U	0.545
C55G A65C G67A	≤ 0.5
G50A C60A	0.581
C49G G63C G68C	≤ 0.5
G56A G68C	0.838
G48C G67C	0.563
C49A A65C	0.686
C49U U59C C61U	0.618

Variant	yeast fitness
C46G U54A	0.702
C46G U54G	0.527
C49G G52A C61G	0.534
C46U U54C	0.717
G51C G56A	0.698
C46U G48C	0.951
G50A C61A	0.744
C49G C66A	0.654
U47C G58C	0.971
U47G C49A A69U	0.573
G50C C60G	≤ 0.5
U47C A70G	1.03
A45U A65C G68A	0.567
C46G U54C C62A	≤ 0.5
C46U U59G	0.962
C46U U59C	1.03
C46G C55U	0.769
C55G A69U	0.636
C55G A69G	0.627
C55G G68C	0.624
C46A C61U	0.901
U47C C62G A65C	≤ 0.5
G48A U53G	0.599
U47C G58U A65U	0.511

Variant	yeast fitness
C55G C61U	0.743
U47C G48A	0.96
C49A G50C	0.572
G51A C60G	0.596
G51A C60A	0.599
G56A U59C A65C	0.738
C55U G58A U59C C62U	≤ 0.5
C55G A57U	0.633
C49U U53C A69C	0.597
G50C G67A	0.816
U54C C66U	0.767
G51A G56A U59C	0.565
C46U U53A	0.704
C55U G67C	0.677
G48C G68C	0.789
G48C G68U	0.771
C55U C61U	0.75
C49U G50C	0.815
C49A A57U	0.55
G51A C66G	0.704
C49G G52A A57C	≤ 0.5
G50C C62G A70U	0.606
U54G G63C	≤ 0.5
C49U A57U G58C	≤ 0.5

Variant	yeast fitness
G50C A69U	0.833
G50C A69C	0.67
C55U A57U	0.634
U53A A69C	0.622
U53A A69U	0.891
G51C C61A	0.516
G56C G58A	0.607
G56C G58C	0.563
G50C C55U A69G	0.554
U54C C62U	0.815
G50C G56C	0.614
G48A C61U A65C	≤ 0.5
C46U G58A C62U	0.665
C49U A65G G67A A69U	≤ 0.5
G50A G51C A65C	≤ 0.5
C55A G68C	0.674
U47C U59C	0.926
C46G G48A G52A	0.913
U47C C66A	0.775
C49U G56A G67A	0.593
C49A G63C A69G	≤ 0.5
C55U A69C	0.762
G56A G67U	0.99
G48A G56U G58A	≤ 0.5

Variant	yeast fitness
C49U C60U A69C	0.566
G51C A65C C66U	≤ 0.5
G48C C62A	0.771
C55A A65C	0.603
G50A G51A	0.645
U54C A70U	0.869
U47A C49U	0.913
U47A C49G	0.767
G48A C49U G63C	0.633
C46U G68A	0.9
C46U G68U	0.857
C46G C49A C61U	0.597
G50A G63A	0.943
G56C A57C C61G	≤ 0.5
A45U C62G G63C	≤ 0.5
G52C G63A A65G	≤ 0.5
U54C C66U A69U	0.62
C46U C49A C55U	0.678
C46A U47G G50A	0.544
G52A G63A	0.546
G52A G63C	0.652
G48A C49G	1.05
C49G G56A G63A	0.584
U53A G67A	0.686

Variant	yeast fitness
A45U C61A G67A	≤ 0.5
C46U G52C A57U	≤ 0.5
G52C A70C	0.715
G52C A70G	0.637
C49A G56A A57U	≤ 0.5
A45U G63C	0.542
A45U C66A	0.649
A45U C66U	0.979
C55G C60A	0.536
G52C G56A	0.689
C46U C66G G67U	≤ 0.5
G56A A65U	0.978
C55G G56A	0.628
C46A C62U A69U	0.735
G48A G52C G67C	≤ 0.5
U47A G48A	0.867
G56C A57U G58A	≤ 0.5
G52A G68A	0.678
G50C C55A	0.619
U47C A57C	0.524
U47C C61G A65C	≤ 0.5
G48A G52A	0.976
G52C A57U C60U C62U	≤ 0.5
G51A C61A C62G	≤ 0.5

Variant	yeast fitness
G50A U64C	0.966
G52C U53C	≤ 0.5
C46U G50C	0.819
C46A C61U A69G	≤ 0.5
G56A A69U	1.01
C55A G63C	0.603
G48C G63C A70C	≤ 0.5
A45U A65C	0.801
U47C G50A G68C	0.539
A45U G56C G58A A65U	0.5
U53A G58A G68U	≤ 0.5
U53G C66U	0.604
G52C A57C	0.526
C46U G48C C62U	1.03
C49G U54C	1.01
U54G A65C	0.606
C49G A57C A70G	0.552
G48A A57C	0.643
A45U U54C	0.886
U54A C61G	0.63
C49G G68U	0.808
G48A A69U	0.961
G48A C55U A70G	≤ 0.5
U47C C60G A69C	≤ 0.5

Variant	yeast fitness
C55U C62G	0.739
C55U A65U	0.794
C55A A57C C66U	≤ 0.5
C49U A65G C66G	≤ 0.5
G48C U64G	0.714
G56C A69U A70U	≤ 0.5
G48A C49U C62U A69U	0.553
C46A G58C	0.874
C46A U54C	0.888
C49G A65C	0.733
G48A A65U	1.02
G50C G51C	0.522
A45U A69C	1.04
A45U A69U	1.05
G48C C49U	0.787
G51A G58A A65U	0.713
C49U A69U	1.01
A45U C55G	0.528
A45U C55A	0.566
G48C A57G	0.705
G48C A57U	0.622
C46U G56A G67A	0.686
G48A C62G C66A	≤ 0.5
C46U G51A	1.02

Variant	yeast fitness
C46A C60U	0.83
G50C C61A	0.544
C46G C62A	0.873
U53A U59A	0.664
U47C U53C	0.795
C46G G58A	0.989
G50A A57G	0.944
G50A A57U	0.6
U47A U53C	0.7
G50U C66U	0.96
U47C A65G	0.92
G48C A70G	0.901
G48C A70C	0.784
C49A A65U G67A	0.529
G48A G68A	0.998
C49A C60A	0.52
A45U U64A	0.708
C46U C60U A65C	0.589
G56A A69C A70U	0.825
G52C U59G	0.538
G52C U59A	0.598
U47C A65C C66G	≤ 0.5
G48A C49A G67U	0.572
C49A G51C U59A	≤ 0.5

Variant	yeast fitness
C49A C55U	0.606
U54C G56A	0.788
C46G U53A	0.75
C55U G58A	0.642
U54C U64C	0.758
U53A G56C	≤ 0.5
G48C C61U	0.733
G48A C61G C62U	≤ 0.5
G56C C61U	0.747
C49U C55G G63A	≤ 0.5
G48C C49U C55U	0.663
U53G U59C C66U	≤ 0.5
A45U C49G A70U	0.63
C46U G67C	1.02
U47A A65G	0.937
G50A G51C C60G	≤ 0.5
U47A A69C	0.82
G52A A57C A69U	0.565
U47A G68C	0.606
C46U C60G C62G	≤ 0.5
A45U C46A G51U	≤ 0.5
A45U G52A A70U	0.574
U47C C49U G68C	0.582
C46U C66U	1.02

Variant	yeast fitness
C55U U64C	0.873
U53C A69C	0.881
G56C A69C A70U	0.605
G50A C55U A65G	≤ 0.5
C55U U64A C66A	≤ 0.5
U54A C61G A65U	≤ 0.5
G50U A69C	0.958
C49U A70C	1.02
G48A C60G A65U	≤ 0.5
C55A U64C	0.623
C49U C62G C66U	0.608
G52A A57C A65C	0.647
C55U C61G C62G	0.629
G50A G58C	1.01
U47A C62G	0.856
G51C U54A	≤ 0.5
G51A A69C	0.979
A45U G50A U64C	0.72
C55U C66A	0.656
G50C G56A G58A	0.64
G52C A57C G63C U64C	≤ 0.5
C49A G67U	0.746
C49G G63C A69U	0.651
C46U G50A C66G	≤ 0.5

Variant	yeast fitness
G48A G51C C61G	1.02
C46G U54C A69C	0.601
G56A A70U	0.918
C46A G50A	0.925
C49G C55A	0.619
C49U G58A A65G	1
C55G A57C C61A C66U	0.544
U54C G58A	0.834
A45U G48A C66G	≤ 0.5
U47A C49U A65C	0.702
C46A G67C	0.896
G56C A65G A70U	0.587
G48A C55U	0.661
C49A A70C	0.743
C46G G48A	0.998
G52A C55G A57U	≤ 0.5
A45U U47A	0.786
A45U U47C	0.995
G48C G63A A65G	0.71
U47G G68C	0.563
U47A G50A	0.831
C49A G52C	0.527
C49U C55G	0.885
C49A C61U C62G	≤ 0.5

Variant	yeast fitness
G50C G52A C61G	0.722
U53G G56C G67C	0.605
C49A C60U G68C	≤ 0.5
U47C G52A	0.724
C49U G67U	0.885
C49U G67C	0.851
U53G A65U	0.635
U47A G51A A69G	≤ 0.5
G48C G52C A57C G58A C66U	≤ 0.5
C49A C60G A70C	≤ 0.5
U54G A70U	0.678
G51A C60U C61U A65G A69C	0.594
C46U C55U	0.823
C46U C55G	0.65
U47C C60G	0.651
U47C C60U	0.722
G51A G56C	0.597
G48A U54G	0.686
U47A G48A A70U	0.748
G48C U54G C55U	≤ 0.5
G48A C62G	0.951
G48C C49A U53A G56A G58C G68C	≤ 0.5
